Measurements as given in ChEMBL document CHEMBL4028848, “Discovery of N-{4-[5-(4-Fluorophenyl)-3-methyl-2-methylsulfanyl-3H-imidazol-4-yl]-pyridin-2-yl}-acetamide (CBS-3595), a Dual p38α MAPK/PDE-4 Inhibitor with Activity against TNFα-Related Diseases” (J Med Chem, 2017).
Values joined by “and” are separate entries in the source; they are usually repeats but may differ in a detail not shown here. Identical values can stand only once. Active and inactive are the calls of the source. The rule behind the calls is not given here.

How the values were obtained:
[1] = Fraction unbound in human plasma at 5 uM by equilibrium dialysis relative to control; assay type: ADME, cell-free
[2] = biological target: Voltage-gated inwardly rectifying potassium channel KCNH2 (Homo sapiens, UniProt Q12809); experiment: Inhibition of human ERG expressed in HEK293 cells by patch clamp method; assay type: cell-based
[3] = Cmax in Wistar rat at 30 mg/kg, po administered as single dose via gavage by LC-MS/MS analysis; assay type: ADME, organism-based; parameters: dose 30 mg/kg, route oral; conditions: in vivo
In short: (§1)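 Male and female Wistar rats received a single oral gavage of 30 mg/kg. Parameters are given as the mean of the two sexes.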

[4] = AUC (0 to t) in Wistar rat at 30 mg/kg, po administered as single dose via gavage by LC-MS/MS analysis; assay type: ADME, organism-based; conditions: in vivo; in short: as §1
[5] = Half life in Wistar rat at 30 mg/kg, po administered as single dose via gavage by LC-MS/MS analysis; assay type: ADME, organism-based; conditions: in vivo
In short: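 Single oral gavage dose of 30 mg/kg given to male and female Wistar rats. PK parameters are reported as the mean of males and females.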

Rattus norvegicus [6] = experiment: Toxicity in Wistar rat assessed as effect on microscopic appearance of liver at 100 to 2500 mg/kg, po administered for 48 hrs followed by administration of 300 mg/kg, bid for 7 days starting 8 hrs interval between first and second dose measured after 7 days; assay type: organism-based; conditions: in vivo, 168 h
CYP2D6 = CYP2D6 (Homo sapiens, UniProt P10635); experiment: Inhibition of CYP2D6 (unknown origin) at 10 uM by fluorimetric assay relative to control; assay type: ADME
In short: (§2)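 CYP1A2, CYP2C9, CYP2C19, CYP3A4 and CYP2D6 were tested as a panel for cytochrome P450 interaction.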

[7] = biological target: Mitogen-activated protein kinase 11 (Homo sapiens) (UniProt Q15759); experiment: Inhibition of p38beta (unknown origin) at 10 uM relative to control
Rattus norvegicus [8] = experiment: Toxicity in Wistar rat assessed as effect on number of blood cells at 100 to 2500 mg/kg, po administered for 48 hrs followed by administration of 300 mg/kg, bid for 7 days starting 8 hrs interval between first and second dose measured after 7 days; assay type: organism-based; conditions: in vivo, 168 h
In short: (§3)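 Wistar rats, maximum-tolerated-dose estimate in two steps. Step one: single oral doses of 100 (n = 1), 500 (n = 1) and 2500 mg/kg (n = 3), with clinical signs watched for 48 h. Step two: 300 mg/kg (n = 5) twice daily for 7 days, second dose 8 h after the first. After 7 days, body weight gain, blood cell number and composition, liver enzymes, and macroscopic liver and spleen were recorded.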

CYP1A2 = CYP1A2 (Homo sapiens, UniProt P05177); experiment: Inhibition of CYP1A2 (unknown origin) at 10 uM by fluorimetric assay relative to control; assay type: ADME; in short: as §2
Rattus norvegicus [9] = experiment: Toxicity in Wistar rat assessed as effect on liver enzyme at 100 to 2500 mg/kg, po administered for 48 hrs followed by administration of 300 mg/kg, bid for 7 days starting 8 hrs interval between first and second dose measured after 7 days; assay type: organism-based; conditions: in vivo, 168 h; in short: as §3
Rattus norvegicus [10] = experiment: Toxicity in Wistar rat assessed as death at 100 to 2500 mg/kg, po administered for 48 hrs followed by administration of 300 mg/kg, bid for 7 days with 8 hrs interval between first and second dose measured after 7 days; assay type: organism-based; conditions: in vivo, 168 h; in short: as §3
[11] = Ratio of Cmax in Wistar rat at 30 mg/kg, po administered as single dose via gavage to IC50 for P38 MAPKalpha in LPS-stimulated human whole blood assessed as decrease in TNFalpha level
Rattus norvegicus [12] = experiment: Toxicity in Wistar rat assessed as effect on composition of blood cells at 100 to 2500 mg/kg, po administered for 48 hrs followed by administration of 300 mg/kg, bid for 7 days starting 8 hrs interval between first and second dose measured after 7 days; assay type: organism-based; conditions: in vivo, 168 h; in short: as §3
Rattus norvegicus [13] = experiment: Toxicity in Wistar rat assessed as change in body weight at 100 to 2500 mg/kg, po administered for 48 hrs followed by administration of 300 mg/kg, bid for 7 days starting 8 hrs interval between first and second dose measured after 7 days; assay type: organism-based; conditions: in vivo, 168 h; in short: as §3
[14] = biological target: Mitogen-activated protein kinase 10 (Homo sapiens) (UniProt P53779); experiment: Inhibition of human recombinant full length N-terminal His6 tagged JNK3 expressed in Sf21 cells at 10 uM relative to control
Mus musculus [15] = experiment: Antiarthritic activity in DBA/1 mouse assessed as decrease in collagen-induced arthritic score at 50 mg/kg, bid administered on day 22 post second injection of type 2 collagen; assay type: functional, organism-based
In short: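 Collagen-induced arthritis in male DBA/1 mice. Dosing at 50 mg/kg b.i.d. began on day 22, one day after the second (boost) injection of type II collagen.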

CYP3A4 = CYP3A4 (Homo sapiens, UniProt P08684); experiment: Inhibition of CYP3A4 (unknown origin) at 10 uM by fluorimetric assay relative to control; assay type: ADME; in short: as §2
Rattus norvegicus [16] = experiment: Toxicity in Wistar rat assessed as effect on microscopic appearance of spleen at 100 to 2500 mg/kg, po administered for 48 hrs followed by administration of 300 mg/kg, bid for 7 days starting 8 hrs interval between first and second dose measured after 7 days; assay type: organism-based; conditions: in vivo, 168 h
CYP2C19 = CYP2C19 (Homo sapiens, UniProt P33261); experiment: Inhibition of CYP2C19 (unknown origin) at 10 uM by fluorimetric assay relative to control; assay type: ADME; in short: as §2
Mus musculus [17] = experiment: Toxicity in DBA/1 mouse model of collagen-induced arthritis at 50 mg/kg, bid administered on day 22 post second injection of type 2 collagen; assay type: organism-based; conditions: in vivo
In short: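 Male DBA/1 mice with collagen-induced arthritis were dosed at 50 mg/kg b.i.d. starting on day 22, 1 day after the type II collagen boost. Animals were monitored for signs of toxicity, including body weight loss relative to controls.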

Rattus norvegicus [18] = experiment: Protection against LPS-induced endotoxemia in Wistar rat assessed as inhibition of plasma TNFalpha level at 10 mg/kg, po pretreated for 1 hr followed by LPS addition measured after 90 mins relative to control; assay type: functional
CYP2C9 = CYP2C9 (Homo sapiens, UniProt P11712); experiment: Inhibition of CYP2C9 (unknown origin) at 10 uM by fluorimetric assay relative to control; assay type: ADME; in short: as §2
[19] = Tmax in Wistar rat at 30 mg/kg, po administered as single dose via gavage by LC-MS/MS analysis; assay type: ADME, organism-based; conditions: in vivo
In short: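 Male and female Wistar rats each received a single 30 mg/kg oral gavage dose. Tmax is the mean of males and females.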

Rattus norvegicus [20] = experiment: In vivo inhibition of P38 MAPKalpha in Lewis rat assessed as decrease in LPS-stimulated TNFalpha level in serum at 30 mg/kg pretreated for 3 hrs followed by LPS addition measured after 1.5 hrs post dose; assay type: functional, organism-based
Rattus norvegicus [21] = experiment: In vivo inhibition of P38 MAPKalpha in Sprague-Dawley rat assessed as decrease in LPS-stimulated TNFalpha level in serum at 3 mg/kg, po pretreated for 1 hr followed by LPS addition measured after 2 hrs relative to control; assay type: functional
Rattus norvegicus [22] = experiment: In vivo inhibition of P38 MAPKalpha in Lewis rat assessed as decrease in LPS-stimulated TNFalpha level in serum at 30 mg/kg pretreated for 1 hrs followed by LPS addition measured after 1.5 hrs post dose; assay type: functional, organism-based
Homo sapiens = species on record: Homo sapiens; experiment: Inhibition of PDE4 in LPS-stimulated human whole blood assessed as decrease in leukotriene B4 level in plasma
[23] = biological target: Mitogen-activated protein kinase 14 (Homo sapiens, UniProt Q16539); experiment: Inhibition of p38alpha MAPK (unknown origin)
Rattus norvegicus [24] = experiment: In vivo inhibition of P38 MAPKalpha in Lewis rat assessed as decrease in LPS-stimulated TNFalpha level in serum at 10 mg/kg, po pretreated for 1 hr followed by LPS addition measured after 1.5 hrs post dose relative to control; assay type: functional
In short: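 Lewis rats, n = 8/group: females dosed orally at 10 mg/kg at −1, −3 or −5 h relative to LPS challenge, plus one male group dosed at −1 h. Male and female vehicle controls were given at −1 h. Serum TNFα was measured after LPS and compared with vehicle.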

[25] = Apparent permeability in human Caco2 cells at 10 uM; assay type: ADME, cell-based; conditions: Caco-2
[26] = biological target: Mitogen-activated protein kinase 9 (Homo sapiens) (UniProt P45984); experiment: Inhibition of human recombinant full length N-terminal His6 tagged JNK2 expressed in Sf21 cells at 10 uM relative to control
[27] = biological target: Mitogen-activated protein kinase 8 (Homo sapiens) (UniProt P45983); experiment: Inhibition of human recombinant full length N-terminal His6 tagged JNK1 expressed in Sf21 cells at 10 uM relative to control
Mus musculus [28] = experiment: Protection against LPS/galactosamine-induced endotoxemia in Balb/c mouse assessed as inhibition of plasma TNFalpha level at 10 mg/kg, po pretreated for 1 hr followed by LPS/galactosamine addition measured after 90 mins relative to control; assay type: functional

Sequence of Voltage-gated inwardly rectifying potassium channel KCNH2 (Q12809 whole entry): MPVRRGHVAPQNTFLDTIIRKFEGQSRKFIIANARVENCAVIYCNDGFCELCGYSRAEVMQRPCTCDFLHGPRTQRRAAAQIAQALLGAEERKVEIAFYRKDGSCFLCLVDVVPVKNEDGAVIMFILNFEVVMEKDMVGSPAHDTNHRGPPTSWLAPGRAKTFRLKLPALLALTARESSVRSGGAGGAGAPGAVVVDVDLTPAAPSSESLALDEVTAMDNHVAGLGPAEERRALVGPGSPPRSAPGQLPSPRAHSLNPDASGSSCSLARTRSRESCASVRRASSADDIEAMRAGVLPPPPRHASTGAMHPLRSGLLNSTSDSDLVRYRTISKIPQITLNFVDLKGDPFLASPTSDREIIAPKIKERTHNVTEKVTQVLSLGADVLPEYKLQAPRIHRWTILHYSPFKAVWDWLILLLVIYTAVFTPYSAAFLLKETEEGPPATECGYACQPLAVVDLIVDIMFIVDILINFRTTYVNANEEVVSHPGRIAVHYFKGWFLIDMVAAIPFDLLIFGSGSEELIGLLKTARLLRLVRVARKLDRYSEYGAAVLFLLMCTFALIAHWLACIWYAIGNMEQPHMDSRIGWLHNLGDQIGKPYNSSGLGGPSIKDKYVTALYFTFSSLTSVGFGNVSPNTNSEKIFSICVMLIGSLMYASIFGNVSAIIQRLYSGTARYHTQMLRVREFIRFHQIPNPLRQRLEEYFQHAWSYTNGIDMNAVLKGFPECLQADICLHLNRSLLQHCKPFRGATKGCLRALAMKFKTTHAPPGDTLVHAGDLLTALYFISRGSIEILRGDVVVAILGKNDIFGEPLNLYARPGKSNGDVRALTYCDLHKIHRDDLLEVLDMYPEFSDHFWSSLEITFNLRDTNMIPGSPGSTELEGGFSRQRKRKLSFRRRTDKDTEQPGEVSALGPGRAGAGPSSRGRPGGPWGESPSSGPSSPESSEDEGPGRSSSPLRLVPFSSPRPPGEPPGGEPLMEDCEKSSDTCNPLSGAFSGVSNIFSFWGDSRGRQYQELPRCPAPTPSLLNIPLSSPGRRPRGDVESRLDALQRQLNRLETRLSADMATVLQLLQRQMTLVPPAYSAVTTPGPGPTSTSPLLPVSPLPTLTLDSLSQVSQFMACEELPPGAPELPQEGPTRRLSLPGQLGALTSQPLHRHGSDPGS
Sequence of Mitogen-activated protein kinase 10 (Homo sapiens) (P53779 whole entry): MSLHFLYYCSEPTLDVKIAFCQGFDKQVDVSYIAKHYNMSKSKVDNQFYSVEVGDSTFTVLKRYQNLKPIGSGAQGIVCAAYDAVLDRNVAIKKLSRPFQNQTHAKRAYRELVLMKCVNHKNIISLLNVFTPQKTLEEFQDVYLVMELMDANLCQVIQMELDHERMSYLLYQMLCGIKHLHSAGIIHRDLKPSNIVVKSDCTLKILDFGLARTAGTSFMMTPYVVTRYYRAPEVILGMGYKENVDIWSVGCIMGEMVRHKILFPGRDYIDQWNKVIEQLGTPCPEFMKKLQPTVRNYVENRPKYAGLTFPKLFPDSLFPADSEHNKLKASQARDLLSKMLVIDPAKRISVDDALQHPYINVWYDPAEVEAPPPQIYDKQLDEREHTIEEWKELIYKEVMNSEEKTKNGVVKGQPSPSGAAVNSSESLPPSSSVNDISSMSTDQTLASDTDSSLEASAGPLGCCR
Sequence of CYP2D6 (P10635 whole entry): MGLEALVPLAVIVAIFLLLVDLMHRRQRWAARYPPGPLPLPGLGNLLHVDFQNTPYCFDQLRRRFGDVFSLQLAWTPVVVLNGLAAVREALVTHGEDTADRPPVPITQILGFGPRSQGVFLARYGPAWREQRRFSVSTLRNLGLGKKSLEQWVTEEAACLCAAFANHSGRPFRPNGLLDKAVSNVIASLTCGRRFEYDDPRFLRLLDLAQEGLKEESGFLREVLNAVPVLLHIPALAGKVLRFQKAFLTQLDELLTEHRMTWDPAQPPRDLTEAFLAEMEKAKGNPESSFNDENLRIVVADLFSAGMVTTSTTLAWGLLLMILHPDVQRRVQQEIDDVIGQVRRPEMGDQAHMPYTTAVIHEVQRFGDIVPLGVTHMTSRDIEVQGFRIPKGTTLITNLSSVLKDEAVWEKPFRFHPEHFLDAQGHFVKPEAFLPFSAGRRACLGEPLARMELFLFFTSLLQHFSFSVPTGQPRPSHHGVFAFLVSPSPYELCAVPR
Sequence of Mitogen-activated protein kinase 11 (Homo sapiens) (Q15759 whole entry): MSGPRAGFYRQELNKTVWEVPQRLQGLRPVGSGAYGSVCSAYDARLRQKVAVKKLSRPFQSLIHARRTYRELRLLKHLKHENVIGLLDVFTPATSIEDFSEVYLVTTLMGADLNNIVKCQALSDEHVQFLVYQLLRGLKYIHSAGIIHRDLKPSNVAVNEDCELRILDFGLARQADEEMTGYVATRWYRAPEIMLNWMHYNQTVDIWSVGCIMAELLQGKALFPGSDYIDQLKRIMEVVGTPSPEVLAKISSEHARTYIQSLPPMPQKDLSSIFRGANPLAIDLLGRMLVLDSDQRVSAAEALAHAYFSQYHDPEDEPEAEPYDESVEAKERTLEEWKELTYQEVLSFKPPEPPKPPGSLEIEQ
Sequence of CYP2C19 (P33261 whole entry): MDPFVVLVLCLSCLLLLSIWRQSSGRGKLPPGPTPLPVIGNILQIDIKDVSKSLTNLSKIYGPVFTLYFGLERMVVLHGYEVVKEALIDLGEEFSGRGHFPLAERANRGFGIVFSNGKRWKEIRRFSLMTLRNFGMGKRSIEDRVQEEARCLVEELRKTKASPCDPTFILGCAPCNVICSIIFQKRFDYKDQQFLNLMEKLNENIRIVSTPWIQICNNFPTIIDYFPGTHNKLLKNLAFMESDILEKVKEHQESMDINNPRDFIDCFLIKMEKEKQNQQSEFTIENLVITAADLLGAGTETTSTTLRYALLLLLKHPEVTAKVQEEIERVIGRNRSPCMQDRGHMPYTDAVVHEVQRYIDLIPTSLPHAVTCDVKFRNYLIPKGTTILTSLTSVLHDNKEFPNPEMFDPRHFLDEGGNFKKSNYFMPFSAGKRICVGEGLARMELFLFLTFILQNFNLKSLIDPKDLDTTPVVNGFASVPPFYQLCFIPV
Sequence of CYP2C9 (P11712 whole entry): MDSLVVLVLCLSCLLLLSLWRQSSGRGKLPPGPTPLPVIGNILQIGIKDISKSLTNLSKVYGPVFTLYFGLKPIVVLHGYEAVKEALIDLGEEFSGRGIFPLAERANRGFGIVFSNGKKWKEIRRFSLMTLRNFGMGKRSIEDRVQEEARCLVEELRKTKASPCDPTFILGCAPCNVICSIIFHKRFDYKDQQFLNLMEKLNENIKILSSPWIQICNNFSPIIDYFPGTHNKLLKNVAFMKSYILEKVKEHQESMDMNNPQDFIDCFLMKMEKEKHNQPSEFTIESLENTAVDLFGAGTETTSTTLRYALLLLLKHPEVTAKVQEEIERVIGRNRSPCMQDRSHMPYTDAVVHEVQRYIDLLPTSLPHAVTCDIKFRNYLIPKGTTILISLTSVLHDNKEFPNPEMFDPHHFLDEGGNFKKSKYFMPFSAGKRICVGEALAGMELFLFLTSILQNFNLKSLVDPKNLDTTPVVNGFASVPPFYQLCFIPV
Sequence of CYP1A2 (P05177 whole entry): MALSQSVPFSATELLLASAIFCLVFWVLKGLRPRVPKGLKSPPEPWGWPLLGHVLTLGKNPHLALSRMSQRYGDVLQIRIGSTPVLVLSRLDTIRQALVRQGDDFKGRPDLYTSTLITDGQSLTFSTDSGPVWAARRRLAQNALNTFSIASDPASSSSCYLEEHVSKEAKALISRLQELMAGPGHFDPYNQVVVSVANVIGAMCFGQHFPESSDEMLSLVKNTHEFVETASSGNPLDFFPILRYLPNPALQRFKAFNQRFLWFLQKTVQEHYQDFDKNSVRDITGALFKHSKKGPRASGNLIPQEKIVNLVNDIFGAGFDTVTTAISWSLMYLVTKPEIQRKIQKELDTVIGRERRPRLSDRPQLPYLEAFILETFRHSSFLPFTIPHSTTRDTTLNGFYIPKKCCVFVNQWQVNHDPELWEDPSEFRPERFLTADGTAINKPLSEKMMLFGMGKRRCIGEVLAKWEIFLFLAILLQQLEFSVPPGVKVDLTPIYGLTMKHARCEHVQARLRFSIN
Sequence of CYP3A4 (P08684 whole entry): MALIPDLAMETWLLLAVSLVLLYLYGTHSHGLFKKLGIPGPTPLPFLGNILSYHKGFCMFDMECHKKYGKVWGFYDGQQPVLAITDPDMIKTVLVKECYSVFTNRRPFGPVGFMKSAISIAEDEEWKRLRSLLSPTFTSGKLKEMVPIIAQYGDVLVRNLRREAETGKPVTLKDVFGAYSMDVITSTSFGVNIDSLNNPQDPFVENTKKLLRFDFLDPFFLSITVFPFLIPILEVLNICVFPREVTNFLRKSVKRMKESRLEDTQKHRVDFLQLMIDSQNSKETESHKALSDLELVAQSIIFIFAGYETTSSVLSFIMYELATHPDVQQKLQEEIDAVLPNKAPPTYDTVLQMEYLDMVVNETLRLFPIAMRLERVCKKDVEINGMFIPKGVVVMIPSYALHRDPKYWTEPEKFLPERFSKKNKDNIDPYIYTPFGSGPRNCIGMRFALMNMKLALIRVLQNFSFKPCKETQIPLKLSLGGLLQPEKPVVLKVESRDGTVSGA
Sequence of Mitogen-activated protein kinase 9 (Homo sapiens) (P45984 whole entry, looked up): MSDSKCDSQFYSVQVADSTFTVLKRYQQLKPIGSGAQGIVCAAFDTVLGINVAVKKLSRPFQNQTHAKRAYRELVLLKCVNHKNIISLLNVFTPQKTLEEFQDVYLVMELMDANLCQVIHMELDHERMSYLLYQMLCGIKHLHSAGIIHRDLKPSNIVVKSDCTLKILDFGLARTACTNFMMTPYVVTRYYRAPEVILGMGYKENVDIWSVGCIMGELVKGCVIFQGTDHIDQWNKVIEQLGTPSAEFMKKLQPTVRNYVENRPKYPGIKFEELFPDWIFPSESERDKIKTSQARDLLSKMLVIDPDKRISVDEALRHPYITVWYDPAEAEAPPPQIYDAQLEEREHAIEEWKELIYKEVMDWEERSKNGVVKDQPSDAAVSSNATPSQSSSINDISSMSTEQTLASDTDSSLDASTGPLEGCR

CSc1nc(-c2ccc(F)cc2)c(-c2ccnc(NC(C)=O)c2)n1C
fraction unbound at 5 µM [1]: 0.037
IC50 [2]: 28.6 µM
inhibition (INH) ([2]; human, hek293): Dose-dependent effect
Cmax [3]: 738 ng/mL and 2.07 µM
AUC(0-t) [4]: 4930 ng·h/mL and 13.8 µM·h
half-life [5]: 3 h
Activity (Rattus norvegicus [6]): Non-Toxic
inhibition at 10 µM (CYP2D6): 45%
inhibition [7]: > 70%
Activity (Rattus norvegicus [8]): Non-Toxic
inhibition at 10 µM (CYP1A2): 18%
Activity (Rattus norvegicus [9]): Non-Toxic
Activity (Rattus norvegicus [10]): Non-Toxic
Ratio [11]: 12.5
Activity (Rattus norvegicus [12]): Non-Toxic
Activity (Rattus norvegicus [13]): Non-Toxic
inhibition [14]: > 70%
Activity (Mus musculus [15]): Active
inhibition at 10 µM (CYP3A4): -7%
Activity (Rattus norvegicus [16]): Non-Toxic
inhibition at 10 µM (CYP2C19): 4%
Activity (Mus musculus [17]): Non-Toxic
inhibition in vivo at 10 mg/kg (Rattus norvegicus [18]): 97%
inhibition at 10 µM (CYP2C9): 46%
Tmax [19]: 1 h

C[S+]([O-])c1ccc(-c2nc(-c3ccc(F)cc3)c(-c3ccncc3)[nH]2)cc1 (centres undefined) [SB-203580]
inhibition (Rattus norvegicus [20]): Active
inhibition in vivo at 3 mg/kg (Rattus norvegicus [21]): 37%
inhibition (Rattus norvegicus [22]): Active
inhibition (Homo sapiens): inactive

CC(=O)Nc1cc(-c2c(-c3ccc(F)cc3)nc([S@@+](C)[O-])n2C)ccn1
IC50 [23]: 0.129 µM

CCc1nc(-c2cccc(C)c2)c(-c2ccnc(NC(=O)c3ccccc3)c2)s1 [TAK-715]
inhibition in vivo at 10 mg/kg (Rattus norvegicus [24]): 6%

CC(C)NCC(O)COc1cccc2ccccc12 (centres undefined) [PROPRANOLOL]
Papp at 10 µM [25]: 71.1 ×10⁻⁶ cm/s

CSc1nc(-c2ccc(F)cc2)c(-c2ccnc(Nc3ccccc3)c2)[nH]1
Cmax [3]: 608 ng/mL and 1.61 µM
inhibition [26]: > 70%
AUC(0-t) [4]: 3710 ng·h/mL and 9.86 µM·h
half-life [5]: 2.8 h
Activity (Rattus norvegicus [6]): Non-Toxic
inhibition at 10 µM (CYP2D6): 74.5%
inhibition [7]: > 70%
Activity (Rattus norvegicus [8]): Non-Toxic
inhibition at 10 µM (CYP1A2): 72%
Activity (Rattus norvegicus [9]): Non-Toxic
Activity (Rattus norvegicus [12]): Non-Toxic
Activity (Rattus norvegicus [13]): Non-Toxic
inhibition [14]: > 70%
Activity (Mus musculus [15]): Active
inhibition at 10 µM (CYP3A4): 16.5%
Activity (Rattus norvegicus [16]): Non-Toxic
inhibition at 10 µM (CYP2C19): 90%
inhibition [27]: > 70%
Activity (Mus musculus [17]): Non-Toxic
inhibition at 10 µM (CYP2C9): 60%
inhibition in vivo at 10 mg/kg (Mus musculus [28]): 60%
Tmax [19]: 2 h
